b-catenin transl: modulators of beta-catenin nuclear translocation, primary screen, imaging, HeLa cells, immunofluorescence, high-content | actives 0.3% (n = 190,000) | nuclear translocation activity, % at 5 µM;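 active = nuclear translocation activity above 50% at 5 µM, with a well cell count of 50 or more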;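 also: per-cell ratio of nuclear to cytoplasmic median beta-catenin stain intensity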
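System: Human HeLa cells, endogenous beta-catenin | Compound dosing: 5 µM primary, 0.02–20 µM confirmation | Timing: 24 h compound exposure at 37°C, 5% CO2 | Measured by: Fluorescence imaging of beta-catenin antibody stain plus DAPI | Read-out basis: % activation of per-cell nuclear versus cytoplasmic median beta-catenin signal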
APP transl inh: inhibitors of APP translation via 5'UTR reporter, primary screen, APP 5'UTR luciferase, SH-SY5Y cells; inhibition, % at 2 µM; AID 1285, 2008; actives 0.82% (n = 190,000); SH-SY5Y APP 5'UTR-luciferase reporter, luminescence;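 active = inhibition above a set limit, derived from the sample mean plus 3 SD, cut at about 45% in these data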
Ba/F3 V617F tox: reduced viability of JAK2V617F-dependent Ba/F3 cells, primary screen, JAK2V617F inhibitor project, cell-based, Ba/F3 EpoR-JAK2V617F, luminescence; ATP luminescence; inhibition, % at 5.6 µM; actives 1.1% (n = 220,000);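 active = inhibition above the campaign mean plus 3 SD over all tested compounds, cut at about 24% in these data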;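 also: cytokine-independent growth of Ba/F3 cells driven by EpoR plus mutant JAK2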
BaF3 parental: parental Ba/F3 cell viability inhibition, counter-screen for JAK2V617F inhibitor project, murine pro-B, CellTiter-Glo luminescence; CellTiter-Glo ATP luminescence; inhibition, % at 5.6 µM; actives 1.1% (n = 220,000);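 active = inhibition above a per-campaign cutoff, the mean inhibition of all tested compounds plus 3 SD, cut at about 27% in these data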
IEC-6 tox: cytotoxicity in IEC-6 intestinal epithelial cells, primary screen, cytotoxicity control for KLF5 inhibitor project, cell-based, luminescence; AID 1825, 2009; actives 0.78% (n = 290,000); IEC-6 cytotoxicity, luminescence viability; inhibition, % at 5 µM; in the data active = inhibition above about 22%
MT stabilizer: microtubule stabilizers in HeLa cells, primary screen, imaging, high-content imaging. actives 0.83% (n = 200,000). HeLa tubulin immunostaining HCS, 24 h; share of cells brighter than vehicle mean+2SD. % tubulin-high responders, % at 10 µM. AID 2205, 2009;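 active = plate Z-score above 3 for both tubulin-high and condensed-nucleus cell shares, with cell loss under 80%, at 10 µM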;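 also: anti alpha tubulin signal scored within the nucleus-defined area of each cell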
Of the large screens only hits and unclear results are named; the others gave an inactive call. The list is not random: actives were taken first. Their share in the collection is about 2.2%.

CCC(=O)Nc1ccc(NC(=O)c2cccc3c(Br)cccc23)cc1	none (no result: b-catenin transl, APP transl inh, Ba/F3 V617F tox, BaF3 parental, MT stabilizer)
COC(=O)c1c(NC(=O)c2ccccc2N(C)S(=O)(=O)c2ccccc2)sc2c1CCCC2	MT stabilizer 22.4 (no result: APP transl inh)
COc1cccc(/C=N/NC(=O)c2csc(-n3nc(C)cc3C(F)(F)F)n2)c1	MT stabilizer 42.5
O=C(Nc1cnn(Cc2ccc(F)cc2)c1)c1noc2c1CCCC2	Ba/F3 V617F tox 54.8, BaF3 parental 57.9
COc1cc(C(=O)NCCOc2cc(C)cc(C)c2)c(Br)c(OC)c1OC	MT stabilizer 44
CCOC(=O)C1CCCN(S(=O)(=O)c2ccc(S(=O)(=O)N(CC)CC)cc2)C1 (stereo not given)	Ba/F3 V617F tox 52.4, BaF3 parental 69.3 (no result: MT stabilizer)
CN(C)CCCN(Cc1ccccc1)C(=S)Nc1cccc(C(F)(F)F)c1	none
O=C(NCCO)c1cccc(S(=O)(=O)N2CCCCC2)c1	BaF3 parental 94
O=C(Nc1ccccc1Sc1ccccc1)C1CCCO1 (stereo not given)	APP transl inh 48.7
O=C(c1cccc(S(=O)(=O)N2CCCC2)c1)N1CCN(c2ccccc2)CC1	MT stabilizer 18 (no result: b-catenin transl)
CCOC(=O)c1c(NC(=O)CN2CCN(C)CC2)sc(C(=O)Nc2ccccc2)c1C	MT stabilizer 36
COc1ccc(C(C)=O)cc1COC(=O)c1cccnc1SC	none
O=c1cc(-c2ccccc2)[nH]c2ccccc12	b-catenin transl 193, APP transl inh 94, Ba/F3 V617F tox 82, BaF3 parental 79, IEC-6 tox 84, MT stabilizer 32
COc1cc(C(=O)NC2CCCC2)c(Br)c(OC)c1OC	none
CCCCOC(=O)CSC1=C(C#N)C(c2ccc3c(c2)OCO3)CC(=O)N1 (stereo not given)	none
CC(C)(C)c1ccc(NC(=O)C2CCCN(c3cnccn3)C2)cc1 (stereo not given)	none (no result: b-catenin transl, APP transl inh, Ba/F3 V617F tox, BaF3 parental, MT stabilizer)
COc1ccc(N2CCc3c(C)nc(SC)nc32)cc1	MT stabilizer 16.6
CN(C)CCCN(Cc1ccccc1)C(=S)Nc1ccc(F)c(Cl)c1	Ba/F3 V617F tox 33.5, BaF3 parental 29.2
CCCN(Cc1ccccc1)C(=S)Nc1cccc(C(F)(F)F)c1	Ba/F3 V617F tox 34.2, BaF3 parental 33.2
Nc1cc(Cl)ccc1N1CCCCCC1	Ba/F3 V617F tox 42, BaF3 parental 56
Cc1cc(C)c(S(=O)(=O)NC2CC(C)(C)NC(C)(C)C2)cc1Br	none (no result: b-catenin transl, APP transl inh, Ba/F3 V617F tox, BaF3 parental, MT stabilizer)
COc1ccc(-n2c(-c3ccc(Cl)cc3)c[n+]3c2CCc2ccccc2-3)cc1	Ba/F3 V617F tox 84.4, BaF3 parental 69.0
Oc1ccc(N=Nc2ccc3c(c2)OCCO3)c2ncccc12	Ba/F3 V617F tox 92, BaF3 parental 67 (no result: APP transl inh, MT stabilizer)
CC(C)n1c(CN2CCN(C(=O)c3ccco3)CC2)nc2c1c(=O)n(C)c(=O)n2C	none (no result: b-catenin transl, APP transl inh, Ba/F3 V617F tox, BaF3 parental, MT stabilizer)
NS(=O)(=O)c1ccc(NC(=O)CSc2nc3c(c(=O)[nH]2)CCCC3)cc1	none (no result: b-catenin transl, APP transl inh, Ba/F3 V617F tox, BaF3 parental, MT stabilizer)
O=S(=O)(NCc1ccncc1)c1ccc(Br)s1	Ba/F3 V617F tox 46.9, BaF3 parental 62.2 (no result: b-catenin transl)
Cc1[nH][nH]c(=O)c1C=Nc1ccc(C(F)(F)F)cc1	APP transl inh 77.2
CCN1CCN(C(=O)CCc2nnc3ccc(N4CCC5(CC4)OCCO5)nn23)CC1	none (no result: b-catenin transl, APP transl inh, Ba/F3 V617F tox, BaF3 parental, MT stabilizer)
O=C(NCCN1CCOCC1)c1cccc(S(=O)(=O)N2CCCCCC2)c1	none (no result: b-catenin transl)
COc1ccc(-n2c(-c3cc(-c4ccccc4)sc3N)n[nH]c2=S)cc1	none (no result: APP transl inh, MT stabilizer)
CC(C)(C)C1CCc2onc(C(=O)Nc3cnn(Cc4ccc(F)cc4)c3)c2C1 (stereo not given)	none
CC(C)(C)c1ccc(/C=N/N2CCN(c3ccccn3)CC2)cc1	none (no result: APP transl inh, MT stabilizer)
Cc1cccc(N=Nc2ccc(O)c3ncccc23)c1	APP transl inh 72
O=C(Nc1nc(-c2ccccc2)cs1)C1CCCO1 (stereo not given)	none (no result: b-catenin transl)
Cc1cc(O)c(C(C)C)cc1N=Nc1ccccc1C(=O)O	none (no result: APP transl inh, MT stabilizer)
CC(C)(C=O)C1=CC(=O)c2ccccc2C1=O	APP transl inh 80
CC(=O)n1cc(N(C(=O)CCl)c2ccc(C)cc2)c2ccccc21	Ba/F3 V617F tox 98.8, BaF3 parental 28.3, IEC-6 tox 23.4 (no result: APP transl inh, MT stabilizer)
Cc1c(Cc2ccccc2)sc(/N=C/c2ccc3ccccc3c2)c1C(N)=O	b-catenin transl 100.7, APP transl inh 53.4, MT stabilizer 19.2
COC(=O)c1ccccc1NC(=O)CSc1n[nH]c(-c2ccco2)n1	none (no result: b-catenin transl, APP transl inh, Ba/F3 V617F tox, BaF3 parental, MT stabilizer)
Clc1ccc2noc(-c3ccccc3)c2c1	APP transl inh 46.9
CCOC(=O)c1c(NC(=O)c2ccccc2N(C)S(=O)(=O)c2ccccc2)sc2c1CCCC2	b-catenin transl 60.5, MT stabilizer 12.6
COc1ccc2cc(C(C)C(=O)N3CCC(C)CC3)ccc2c1 (stereo not given)	none (no result: b-catenin transl, APP transl inh, Ba/F3 V617F tox, BaF3 parental, MT stabilizer)
Cn1c(=O)c(C(=O)NCc2ccc(Cl)cc2)c(O)c2ccccc21	none (no result: b-catenin transl, APP transl inh, Ba/F3 V617F tox, BaF3 parental, MT stabilizer)
CCN(C1CCCCC1)S(=O)(=O)c1ccc(S(=O)(=O)NCc2ccncc2)cc1	Ba/F3 V617F tox 44.6, BaF3 parental 55.1 (no result: b-catenin transl)
O=C(Nc1ccc(-c2n[nH]c(=S)o2)cc1)c1ccccc1Cl	none (no result: b-catenin transl, APP transl inh, Ba/F3 V617F tox, BaF3 parental, MT stabilizer)
O=C(O)c1cccc(NC(=S)NC(=O)c2ccncc2)c1	APP transl inh 59.7
COC(=O)c1cn(C(=O)c2ccc(C)cc2)c2ccccc12	none
CCCN1CCC(NC(=O)Nc2cc(Cl)ccc2OC)CC1	BaF3 parental 90
Cc1ccc2c(c1)S/C(=C/c1ccc[n+](CCO)c1)N2C	Ba/F3 V617F tox 87, BaF3 parental 68
CCOc1ccc(NC(=O)CN(C)C(=O)Cc2c(C)nc3ccccc3c2C)cc1OCC	none (no result: b-catenin transl, APP transl inh, Ba/F3 V617F tox, BaF3 parental, MT stabilizer)
CCc1ccc(-c2nc3ccc(Br)cc3c(C(=O)O)c2C)s1	none (no result: b-catenin transl, APP transl inh, Ba/F3 V617F tox, BaF3 parental, MT stabilizer)
C=CC[N+](C)(C)C/C(Cl)=C(\Cl)c1ccccc1	Ba/F3 V617F tox 25.6, BaF3 parental 27.3
COc1ccc(C2C3=C(CCCC3=O)Nc3ccc4ncccc4c32)cc1OC (stereo not given)	none
CCc1ccc(CC2S/C(=C(\C#N)C(C)=O)NC2=O)cc1 (stereo not given)	IEC-6 tox 70
O=C(CCN1CCCCC1=O)NC1CCCc2c1cnn2-c1ccccc1F (stereo not given)	none (no result: b-catenin transl, APP transl inh, Ba/F3 V617F tox, BaF3 parental, MT stabilizer)
Cc1ccc2c(c1)c(C)cc[n+]2Cc1ccccc1	Ba/F3 V617F tox 94, BaF3 parental 70
Cc1ccc(C(C)C)c(OCc2ccc(C(=O)N/N=C/c3ccc(O)cc3O)cc2)c1	APP transl inh 75
CSc1ncc(Cl)c(C(=O)Nc2ccc(NC(C)=O)cc2)n1	none
O=C1C=C(Nc2ccc(O)cc2)CC(c2ccco2)C1 (stereo not given)	MT stabilizer 45.7
CN(C)Cc1c(C(=O)N/N=C/C2CC=CCC2)nnn1-c1nonc1N (stereo not given)	none (no result: b-catenin transl, APP transl inh, Ba/F3 V617F tox, BaF3 parental, MT stabilizer)
CN1/C(=C\C=C(/C#N)C(=O)Nc2ccccc2F)C(C)(C)c2ccccc21	none
